Experimental data pooled from the literature.
Protocols differ between the studies behind these lines.
Target: RAC-alpha serine/threonine-protein kinase (AKT1, Homo sapiens, UniProt P31749)

C#Cc1cnc(Nc2ccnc(CO)c2)nc1Nc1ccccc1S(C)(=O)=NC#N (stereo not shown) — remaining signal (cell-free assay; 1 µM): 100%
CCCCC(=O)Nc1ccc(-c2ccc3ncn(CCC)c(=O)c3c2)cn1 — remaining binding (binding, competition with immobilised ligand; 0.5 µM): 100%
N#Cc1ccc(NC(=O)Nc2ccccc2)cc1 — remaining binding (cell-free assay, competition with immobilised ligand; 25 µM): 100%
Cc1ccc(NC(=O)c2ccnc(C(F)(F)F)c2)cc1-c1cc(OCCO)nc(N2CCOCC2)c1 — remaining binding (binding; 1 µM): 99%
CO[C@@H]1[C@H](N(C)C(=O)c2ccccc2)C[C@H]2O[C@]1(C)n1c3ccccc3c3c4c(c5c6ccccc6n2c5c31)C(=O)NC4 — inhibition (enzyme activity, inhibitor; 1 µM): 7%
C1=C/COCc2cc(ccc2OCCN2CCCC2)Nc2nccc(n2)-c2cccc(c2)COC/1 — remaining binding (binding; 0.1 µM): 100%
COc1ccc2oc(-c3ccc4nc(N)oc4c3)c/c(=N\c3ccccc3NC(=O)CCN)c2c1 — remaining binding (binding; 1 µM): 91%
C=CC(=O)N1CCC([C@@H]2CCNc3c(C(N)=O)c(-c4ccc(Oc5ccccc5)cc4)nn32)CC1 — inhibition (enzyme activity, inhibitor; 1 µM): 7%
Cc1cc(O)c(-c2ccc([C@@H](C)CN(C)C)cc2)c2c1[nH]c(=O)c1sccc12 — inhibition (enzyme activity, inhibitor; 0.1 µM): -0.622%
COc1ccc2[nH]c3c4[nH]c5ccc(OC)cc5c4c4c(c3c2c1)C(=O)NC4=O — remaining binding (binding; 1 µM): 72%
